Test results as given in ChEMBL document CHEMBL4414562, “Discovery of the First in Vivo Active Inhibitors of the Soluble Epoxide Hydrolase Phosphatase Domain” (J Med Chem, 2019).
The source made the active and inactive calls. The rule behind the calls is not given here.

Assays:
[1] = target: T1, Oxysterols receptor LXR-alpha (Homo sapiens) (UniProt Q13133); assay: Activation of Gal4-fused human LXRalpha LBD transfected in HEK293T cells at 10 uM after 12 to 14 hrs by luciferase reporter gene assay; format: cell-based
T1 sequence (whole entry): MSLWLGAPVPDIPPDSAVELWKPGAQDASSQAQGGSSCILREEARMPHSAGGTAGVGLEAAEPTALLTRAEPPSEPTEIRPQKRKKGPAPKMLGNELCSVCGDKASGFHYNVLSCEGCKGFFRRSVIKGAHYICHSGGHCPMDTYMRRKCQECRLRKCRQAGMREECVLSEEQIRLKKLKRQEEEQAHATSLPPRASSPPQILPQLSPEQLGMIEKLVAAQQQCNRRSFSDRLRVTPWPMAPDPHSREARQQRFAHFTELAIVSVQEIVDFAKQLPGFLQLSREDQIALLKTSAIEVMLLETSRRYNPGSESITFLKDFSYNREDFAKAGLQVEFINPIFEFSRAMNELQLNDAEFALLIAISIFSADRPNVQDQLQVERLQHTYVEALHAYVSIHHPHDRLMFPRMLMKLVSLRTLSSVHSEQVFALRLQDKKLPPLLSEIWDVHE
Method in brief: (§1)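 Gal4–human nuclear receptor LBD fusion (pFA-CMV-hNR-LBD) co-transfected with pFR-Luc and pRL-SV40 (Lipofectamine LTX) into HEK293T cells seeded the day before. 5 h post-transfection, compound added in Opti-MEM with 0.1% DMSO and incubated 12−14 h. Dual-Glo firefly/Renilla luciferase read. Activation expressed relative to reference agonist at 1 μM. Triplicates, ≥3 independent experiments.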

[2] = target: T2, Oxysterols receptor LXR-beta (Homo sapiens) (UniProt P55055); assay: Activation of Gal4-fused human LXRbeta LBD transfected in HEK293T cells at 10 uM after 12 to 14 hrs by luciferase reporter gene assay; format: cell-based; method in brief: as §1
T2 sequence (whole entry): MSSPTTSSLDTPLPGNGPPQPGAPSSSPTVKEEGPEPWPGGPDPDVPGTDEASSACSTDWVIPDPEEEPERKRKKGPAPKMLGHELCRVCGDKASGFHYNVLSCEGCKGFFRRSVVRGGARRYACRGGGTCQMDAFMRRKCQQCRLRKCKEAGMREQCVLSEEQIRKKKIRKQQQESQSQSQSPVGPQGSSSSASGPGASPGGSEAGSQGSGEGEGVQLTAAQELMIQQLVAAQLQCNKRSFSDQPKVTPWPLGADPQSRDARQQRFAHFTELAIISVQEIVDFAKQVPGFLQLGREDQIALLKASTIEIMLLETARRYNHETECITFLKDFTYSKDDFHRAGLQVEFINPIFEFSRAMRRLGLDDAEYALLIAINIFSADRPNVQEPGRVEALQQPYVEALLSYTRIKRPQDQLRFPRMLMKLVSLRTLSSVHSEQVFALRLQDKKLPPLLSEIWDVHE

[3] = target: T3, Bifunctional epoxide hydrolase 2 (Mus musculus, UniProt P34914); assay: Inhibition of hydrolase activity of full length mouse soluble epoxide hydrolase pre-incubated for 30 mins before PHOME substrate addition by fluorescence based assay
T3 sequence (P34914 whole entry): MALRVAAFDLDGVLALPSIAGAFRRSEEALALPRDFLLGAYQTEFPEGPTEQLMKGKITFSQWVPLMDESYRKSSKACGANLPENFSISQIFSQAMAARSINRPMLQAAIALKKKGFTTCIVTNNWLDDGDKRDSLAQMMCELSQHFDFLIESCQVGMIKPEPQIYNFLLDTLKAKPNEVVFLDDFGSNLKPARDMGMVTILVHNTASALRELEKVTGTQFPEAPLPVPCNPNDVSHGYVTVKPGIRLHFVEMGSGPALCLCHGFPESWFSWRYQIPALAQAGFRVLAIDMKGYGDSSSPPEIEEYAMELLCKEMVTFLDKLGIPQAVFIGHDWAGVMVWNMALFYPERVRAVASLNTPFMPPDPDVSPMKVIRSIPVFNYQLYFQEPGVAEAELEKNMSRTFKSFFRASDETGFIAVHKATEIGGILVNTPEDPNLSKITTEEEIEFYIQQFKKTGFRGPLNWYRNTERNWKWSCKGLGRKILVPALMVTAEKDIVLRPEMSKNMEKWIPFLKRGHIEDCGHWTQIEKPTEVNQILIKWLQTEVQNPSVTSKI
Method in brief: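 Hydrolase assay with 0.1 μM full-length enzyme in Bis-Tris pH 7 containing 0.1 mg/mL BSA and 0.01% Triton X-100. […] Reaction started with PHOME (50 μM final). 6-Methoxynaphthaldehyde fluorescence (ex 330/em 465 nm) read every minute for 45 min. Triplicates.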

[4] = target: T4, Peroxisome proliferator-activated receptor delta (Homo sapiens) (UniProt Q03181); assay: Activation of Gal4-fused human PPARbeta/delta LBD transfected in HEK293T cells at 10 uM after 12 to 14 hrs by luciferase reporter gene assay; format: cell-based; method in brief: as §1
T4 sequence (whole entry): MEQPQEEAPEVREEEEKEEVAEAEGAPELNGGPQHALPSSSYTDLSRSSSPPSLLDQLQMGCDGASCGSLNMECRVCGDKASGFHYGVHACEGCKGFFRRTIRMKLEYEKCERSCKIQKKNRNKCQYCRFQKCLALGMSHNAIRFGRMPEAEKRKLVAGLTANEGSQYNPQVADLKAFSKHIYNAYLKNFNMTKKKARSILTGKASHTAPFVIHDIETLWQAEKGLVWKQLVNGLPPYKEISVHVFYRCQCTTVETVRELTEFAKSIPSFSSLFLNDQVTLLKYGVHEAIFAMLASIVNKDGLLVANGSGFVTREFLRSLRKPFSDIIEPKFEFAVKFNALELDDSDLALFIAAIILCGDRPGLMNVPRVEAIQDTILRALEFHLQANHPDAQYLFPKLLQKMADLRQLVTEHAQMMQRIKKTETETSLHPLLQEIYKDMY

[5] = target: T5, Peroxisome proliferator-activated receptor gamma (Homo sapiens) (UniProt P37231); assay: Activation of Gal4-fused human PPARgamma LBD transfected in HEK293T cells at 10 uM after 12 to 14 hrs by luciferase reporter gene assay; format: cell-based; method in brief: as §1
T5 sequence (whole entry): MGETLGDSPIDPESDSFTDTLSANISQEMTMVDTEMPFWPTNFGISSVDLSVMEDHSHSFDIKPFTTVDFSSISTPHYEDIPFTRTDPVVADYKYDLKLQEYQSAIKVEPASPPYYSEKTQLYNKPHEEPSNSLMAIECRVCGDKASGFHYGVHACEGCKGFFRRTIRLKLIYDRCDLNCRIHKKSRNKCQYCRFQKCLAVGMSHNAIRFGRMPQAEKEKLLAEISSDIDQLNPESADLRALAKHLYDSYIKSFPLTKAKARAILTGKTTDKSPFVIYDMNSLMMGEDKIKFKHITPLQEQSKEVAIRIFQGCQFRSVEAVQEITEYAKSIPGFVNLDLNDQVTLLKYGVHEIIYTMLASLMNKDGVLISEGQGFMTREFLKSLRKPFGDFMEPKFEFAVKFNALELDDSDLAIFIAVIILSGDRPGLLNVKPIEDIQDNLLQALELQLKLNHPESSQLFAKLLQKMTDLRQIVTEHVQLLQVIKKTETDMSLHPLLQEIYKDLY

[6] = target: T3, Bifunctional epoxide hydrolase 2; assay: Inhibition of phosphatase activity of full length mouse soluble epoxide hydrolase pre-incubated for 30 mins before FDP substrate addition by fluorescence based assay

Structure (SMILES) | Activity [1] | Activity [2] | IC50 [3] [µM] | Activity [4] | Activity [5] | IC50 [6] [µM]
O=C(O)CCCc1nc(-c2ccc(Cl)c(Cl)c2)c(-c2ccccc2)o1 | inactive | inactive | > 30 | inactive | 29% | > 30
O=C(O)CCc1nc(-c2ccccc2)c(-c2ccccc2)o1 [OXAPROZIN] | inactive | inactive | > 300 | inactive | inactive | 35.5
